Active and inactive are the calls of the source. No cut-off for these calls is given here.
Columns and labels:
[1] = target: T1, Muscarinic acetylcholine receptor M5 (Homo sapiens) (UniProt P08912); test: Antagonist activity at human muscarinic M5 receptor assessed as inhibition of acetylcholine-induced calcium response at 10 uM; format: functional
T1 sequence (whole entry): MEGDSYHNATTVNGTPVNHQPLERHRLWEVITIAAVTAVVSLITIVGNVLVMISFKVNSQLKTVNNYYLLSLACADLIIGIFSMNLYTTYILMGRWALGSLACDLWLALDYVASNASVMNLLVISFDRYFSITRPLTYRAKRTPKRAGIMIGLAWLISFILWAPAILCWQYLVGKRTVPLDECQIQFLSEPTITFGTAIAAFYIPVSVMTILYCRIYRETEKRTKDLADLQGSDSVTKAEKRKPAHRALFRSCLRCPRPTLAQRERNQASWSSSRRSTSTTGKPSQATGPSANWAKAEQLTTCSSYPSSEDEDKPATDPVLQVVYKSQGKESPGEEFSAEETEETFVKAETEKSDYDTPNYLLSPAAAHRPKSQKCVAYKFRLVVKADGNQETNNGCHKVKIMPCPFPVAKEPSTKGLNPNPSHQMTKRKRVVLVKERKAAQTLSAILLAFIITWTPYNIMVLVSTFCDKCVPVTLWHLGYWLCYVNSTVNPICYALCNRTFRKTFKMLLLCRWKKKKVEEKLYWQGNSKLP
Outline: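 Single-point functional assay in hM5 cells challenged with an EC80 of ACh, compound at 10 μM. Result is % inhibition, averaged from three determinations.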

[2] = target: T2, Muscarinic acetylcholine receptor M2 (Homo sapiens, UniProt P08172); test: Antagonist activity at human muscarinic M2 receptor assessed as inhibition of acetylcholine-induced calcium response; format: functional
T2 sequence (P08172 whole entry): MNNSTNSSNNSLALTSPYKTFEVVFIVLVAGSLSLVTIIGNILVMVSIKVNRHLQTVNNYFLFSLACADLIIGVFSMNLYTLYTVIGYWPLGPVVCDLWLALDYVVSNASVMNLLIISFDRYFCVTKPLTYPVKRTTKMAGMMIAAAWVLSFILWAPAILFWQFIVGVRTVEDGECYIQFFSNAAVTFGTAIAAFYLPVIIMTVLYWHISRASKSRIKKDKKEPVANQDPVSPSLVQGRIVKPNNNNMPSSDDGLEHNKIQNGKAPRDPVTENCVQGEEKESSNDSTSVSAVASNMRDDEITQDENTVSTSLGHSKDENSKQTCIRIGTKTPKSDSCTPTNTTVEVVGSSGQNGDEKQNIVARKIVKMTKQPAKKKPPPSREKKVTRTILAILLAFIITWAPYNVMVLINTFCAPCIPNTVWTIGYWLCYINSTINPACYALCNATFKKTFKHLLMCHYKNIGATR
Outline: (§1)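 Concentration–response curves (10-point) run in cells expressing human M1, M2, M3, M4 or M5 receptors, n=3. IC50 comes from the curves, with pIC50 also reported. The residual ACh response at 30 μM is given as % ACh min (mean±SEM).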

[3] = target: T3, Muscarinic acetylcholine receptor M4 (Homo sapiens, UniProt P08173); test: Antagonist activity at human muscarinic M4 receptor assessed as inhibition of acetylcholine-induced calcium response; format: functional; outline: as §1
T3 sequence (P08173 whole entry): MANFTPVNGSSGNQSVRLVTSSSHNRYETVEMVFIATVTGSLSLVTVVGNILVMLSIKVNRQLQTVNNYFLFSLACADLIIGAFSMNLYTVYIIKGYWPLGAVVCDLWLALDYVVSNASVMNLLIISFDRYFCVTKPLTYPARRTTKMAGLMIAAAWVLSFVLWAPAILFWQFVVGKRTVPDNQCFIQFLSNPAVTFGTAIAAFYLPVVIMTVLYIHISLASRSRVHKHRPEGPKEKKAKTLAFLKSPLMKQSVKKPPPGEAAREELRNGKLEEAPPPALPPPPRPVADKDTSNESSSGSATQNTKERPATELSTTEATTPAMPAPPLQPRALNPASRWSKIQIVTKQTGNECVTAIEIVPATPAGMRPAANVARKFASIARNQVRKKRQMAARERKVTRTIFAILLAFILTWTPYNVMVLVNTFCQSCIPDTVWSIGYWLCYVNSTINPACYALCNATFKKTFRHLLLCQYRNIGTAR

[4] = target: T4, Muscarinic acetylcholine receptor M5 (Homo sapiens, UniProt P08912); test: Antagonist activity at human muscarinic M5 receptor assessed as inhibition of acetylcholine-induced calcium response; format: functional; outline: as §1
T4 sequence (P08912 whole entry): T1 sequence (whole entry)

[5] = target: T5, Muscarinic acetylcholine receptor M3 (Homo sapiens, UniProt P20309); test: Antagonist activity at human muscarinic M3 receptor assessed as inhibition of acetylcholine-induced calcium response; format: functional; outline: as §1
Target sequence in this assay (P20309 whole entry): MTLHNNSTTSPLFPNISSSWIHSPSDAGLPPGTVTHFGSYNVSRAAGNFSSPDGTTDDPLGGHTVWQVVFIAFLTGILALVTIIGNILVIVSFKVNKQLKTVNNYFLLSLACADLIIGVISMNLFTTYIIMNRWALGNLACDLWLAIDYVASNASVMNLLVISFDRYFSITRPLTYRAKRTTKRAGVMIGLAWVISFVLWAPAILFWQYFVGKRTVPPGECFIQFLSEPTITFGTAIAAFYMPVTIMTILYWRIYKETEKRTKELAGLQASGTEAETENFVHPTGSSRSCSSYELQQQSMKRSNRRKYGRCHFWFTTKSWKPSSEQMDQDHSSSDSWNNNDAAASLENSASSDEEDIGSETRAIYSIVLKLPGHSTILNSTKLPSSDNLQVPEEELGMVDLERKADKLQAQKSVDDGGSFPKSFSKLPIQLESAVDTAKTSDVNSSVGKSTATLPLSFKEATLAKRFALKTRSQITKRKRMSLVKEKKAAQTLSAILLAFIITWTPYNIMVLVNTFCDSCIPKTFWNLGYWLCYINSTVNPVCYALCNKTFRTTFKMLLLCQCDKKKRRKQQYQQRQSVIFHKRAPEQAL

[6] = target: T6, Muscarinic acetylcholine receptor M1 (Homo sapiens, UniProt P11229); test: Antagonist activity at human muscarinic M1 receptor assessed as inhibition of acetylcholine-induced calcium response; format: functional; outline: as §1
T6 sequence (P11229 whole entry): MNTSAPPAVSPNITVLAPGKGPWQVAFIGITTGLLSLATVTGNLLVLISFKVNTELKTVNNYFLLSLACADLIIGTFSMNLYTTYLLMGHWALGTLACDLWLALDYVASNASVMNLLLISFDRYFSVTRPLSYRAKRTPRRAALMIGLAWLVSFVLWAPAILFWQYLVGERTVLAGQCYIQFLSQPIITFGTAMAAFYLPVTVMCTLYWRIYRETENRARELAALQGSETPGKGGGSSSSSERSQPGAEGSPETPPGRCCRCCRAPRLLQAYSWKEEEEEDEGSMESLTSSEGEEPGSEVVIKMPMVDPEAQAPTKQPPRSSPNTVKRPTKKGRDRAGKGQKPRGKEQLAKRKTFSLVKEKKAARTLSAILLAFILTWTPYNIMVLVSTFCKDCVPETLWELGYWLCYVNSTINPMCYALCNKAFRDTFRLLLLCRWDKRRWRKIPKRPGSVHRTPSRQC

[7] = target: T1, Muscarinic acetylcholine receptor M5 (Homo sapiens); test: Antagonist activity at human muscarinic M5 receptor assessed as inhibition of acetylcholine-induced calcium response at 30 uM; format: functional; outline: as §1
[8] = target: T4, Muscarinic acetylcholine receptor M5; test: Displacement of [3H]NMS from human muscarinic M5 receptor
Outline: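 Competition binding against [3H]-N-methylscopolamine in membranes prepared from cells expressing human M5, n=3.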

[9] = target: T7, Muscarinic acetylcholine receptor M1 (Homo sapiens) (UniProt P11229); test: Antagonist activity at human muscarinic M1 receptor assessed as minimum acetylcholine-induced calcium response at 30 uM; format: functional; set-up: scale not given: the % may be the effect or the level left; outline: as §1
T7 sequence (whole entry): T6 sequence (P11229 whole entry)

[10] = target: T8, Muscarinic acetylcholine receptor M4 (Homo sapiens) (UniProt P08173); test: Antagonist activity at human muscarinic M4 receptor assessed as minimum acetylcholine-induced calcium response at 30 uM; format: functional; set-up: scale not given: the % may be the effect or the level left; outline: as §1
T8 sequence (whole entry): T3 sequence (P08173 whole entry)

[11] = target: T1, Muscarinic acetylcholine receptor M5 (Homo sapiens); test: Antagonist activity at human muscarinic M5 receptor assessed as minimum acetylcholine-induced calcium response at 10 uM; format: functional; set-up: scale not given: the % may be the effect or the level left
[12] = target: T1, Muscarinic acetylcholine receptor M5 (Homo sapiens); test: Antagonist activity at human muscarinic M5 receptor assessed as minimum acetylcholine-induced calcium response at 30 uM; format: functional; set-up: scale not given: the % may be the effect or the level left; outline: as §1
[13] = target: T5, Muscarinic acetylcholine receptor M3; test: Antagonist activity at human muscarinic M3 receptor assessed as minimum acetylcholine-induced calcium response at 30 uM; format: functional; set-up: scale not given: the % may be the effect or the level left; outline: as §1
Target sequence in this assay (P20309 whole entry, looked up): as the sequence (P20309 whole entry) above

[14] = target: T9, Muscarinic acetylcholine receptor M2 (Homo sapiens) (UniProt P08172); test: Antagonist activity at human muscarinic M2 receptor assessed as minimum acetylcholine-induced calcium response at 30 uM; format: functional; set-up: scale not given: the % may be the effect or the level left; outline: as §1
T9 sequence (whole entry): T2 sequence (P08172 whole entry)

Compound	inhibition [1]	IC50 ([4]; read-out: IC50)	also measured
Cc1nn(C)cc1S(=O)(=O)N1CCC2(CC1)OCCS2	inactive	–	–
Cn1cnc(S(=O)(=O)N2CCC3(CC2)OCCS3)c1	inactive	–	–
COc1ccc([C@@]23c4ccccc4C(=O)N2CCN3C(=O)c2cc(F)c(F)c(F)c2)cc1C	–	0.246 µM	IC50 [2]: > 30 µM; IC50 [3]: > 30 µM; IC50 [5]: > 30 µM; IC50 [6]: > 30 µM
CCN(C(=O)Cn1cc(-c2ccccc2)c(N2CCOCC2)n1)c1cccc(C)c1	–	> 10 µM	inhibition [7]: 40%
Cc1noc(C)c1S(=O)(=O)N1CCC2(CC1)OCCS2	40%	> 10 µM	–
Cc1c(S(=O)(=O)N2CCC3(CC2)OCCS3)cnn1C	83%	> 10 µM	–
Cn1cc(S(=O)(=O)N2CCC3(CC2)OCCS3)cn1	27%	> 10 µM	–
O=S(=O)(c1cc(F)c(F)c(F)c1)N1CCC2(CC1)OCCS2	55%	> 10 µM	–
O=S(=O)(c1ccc(F)c(Cl)c1)N1CCC2(CC1)OCCS2	83%	> 10 µM	–
Cc1nn(C)c(C)c1S(=O)(=O)N1CCC2(CCCO2)CC1	37%	> 10 µM	–
Cc1noc(C)c1CCc1nnc2scc(-c3ccc(Cl)cc3)n12	–	> 10 µM	inhibition [7]: 40%
Cc1nn(C)c(C)c1S(=O)(=O)N1CCC2(CC1)SCCS2	86%	> 10 µM	–
Fc1cc(F)cc(-c2nnc(Cc3nc(-c4ccc5c(c4)OCO5)no3)o2)c1	–	5.16 µM	IC50 [2]: 0.93 µM; IC50 [3]: > 10 µM; IC50 [6]: 2.8 µM; Imax [1]: 70%
Cc1nn(C)c(C)c1S(=O)(=O)N1CCC2(CC1)OCCS2	–	3.86 to 6.2 µM	IC50 [2]: > 10 µM; IC50 [3]: > 10 µM; Ki [8]: 2.7 µM; IC50 ([4]; read-out: pIC50 (converted)): 0.661 µM; IC50 [5]: > 10 µM; IC50 [6]: > 10 µM; Activity [9]: 61%; Activity [10]: 55%; Activity [11]: 12.6%; Imax [1]: 50 to 88%; Activity [12]: 16%; Activity [13]: 55%; Activity [14]: 37%
Cc1nn(C)c(C)c1S(=O)(=O)N1CCC2(CC1)OCCO2	45%	> 10 µM	–
O=S(=O)(c1cc(F)cc(F)c1)N1CCC2(CC1)OCCS2	62%	> 10 µM	–

From ChEMBL document CHEMBL4431336, “Ligand-based virtual screen for the discovery of novel M5 inhibitor chemotypes” (Bioorg Med Chem Lett, 2016)
